Reference: ChEMBL document CHEMBL1152781, “Design, synthesis, and structure-activity analysis of isoform-selective retinoic acid receptor beta ligands” (J Med Chem, 2009)
Converted amounts (≈) assume the structure as drawn. One block for each compound: values may come before it. The source made the active and inactive calls. The rule behind the calls is not given here.

Tests used:
[1] = biological target: T1, Retinoic acid receptor beta (Homo sapiens, UniProt P10826); assay: Agonist activity at RARbeta2 expressed in mouse NIH3T3 cells by R-SAT assay; type: functional, cell-based; details: for pEC50: nih3t3
T1 sequence (P10826 whole entry): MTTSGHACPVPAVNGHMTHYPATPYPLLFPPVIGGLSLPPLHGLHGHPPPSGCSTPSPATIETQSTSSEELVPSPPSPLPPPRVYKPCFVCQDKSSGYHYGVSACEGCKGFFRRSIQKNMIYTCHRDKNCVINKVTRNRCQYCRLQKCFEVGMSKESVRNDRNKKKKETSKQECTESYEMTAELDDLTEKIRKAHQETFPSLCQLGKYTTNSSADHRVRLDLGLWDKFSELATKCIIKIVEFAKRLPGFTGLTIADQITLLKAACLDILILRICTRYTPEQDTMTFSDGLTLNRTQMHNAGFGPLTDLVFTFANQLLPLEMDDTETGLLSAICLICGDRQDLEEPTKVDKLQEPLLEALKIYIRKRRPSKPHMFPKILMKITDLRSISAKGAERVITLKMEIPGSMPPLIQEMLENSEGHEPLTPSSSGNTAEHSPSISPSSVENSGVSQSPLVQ

[2] = biological target: T2, Retinoic acid receptor gamma (Homo sapiens) (UniProt P13631); assay: Activity at RARgamma expressed in mouse NIH3T3 cells by R-SAT assay relative to Am-580; type: cell-based
T2 sequence (whole entry): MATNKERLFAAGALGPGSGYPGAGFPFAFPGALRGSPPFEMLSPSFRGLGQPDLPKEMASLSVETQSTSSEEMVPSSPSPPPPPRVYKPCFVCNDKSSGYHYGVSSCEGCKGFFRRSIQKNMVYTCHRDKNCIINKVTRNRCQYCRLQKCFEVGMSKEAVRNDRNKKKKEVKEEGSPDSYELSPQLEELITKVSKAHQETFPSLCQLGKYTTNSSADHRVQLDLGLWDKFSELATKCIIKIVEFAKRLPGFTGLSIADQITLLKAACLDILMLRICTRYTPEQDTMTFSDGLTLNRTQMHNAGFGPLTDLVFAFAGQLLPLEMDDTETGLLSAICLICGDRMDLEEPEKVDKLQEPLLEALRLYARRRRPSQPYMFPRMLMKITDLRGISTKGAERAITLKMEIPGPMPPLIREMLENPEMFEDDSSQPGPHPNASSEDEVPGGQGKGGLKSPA
Outline: (§1)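 High-throughput cell-proliferation functional assay (R-SAT). Efficacy is expressed relative to reference agonist AM-580, which is set to 100%. pEC50 and efficacy are means of at least three experiments ± SD. […] Where marked, efficacy is the maximum at concentrations <10 µM.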

[3] = biological target: T3, Retinoic acid receptor gamma (Homo sapiens, UniProt P13631); assay: Activity at RARgamma expressed in mouse NIH3T3 cells by R-SAT assay; type: cell-based; details: for pEC50: nih3t3
T3 sequence (P13631 whole entry): T2 sequence (whole entry)

[4] = biological target: T4, Retinoic acid receptor beta (Homo sapiens) (UniProt P10826); assay: Activity at RARbeta1 expressed in mouse NIH3T3 cells at <10 uM by R-SAT assay relative to Am-580; type: cell-based; outline: as §1
T4 sequence (whole entry): T1 sequence (P10826 whole entry)

[5] = biological target: T4, Retinoic acid receptor beta (Homo sapiens); assay: Agonist activity at RARbeta2 expressed in mouse NIH3T3 cells by R-SAT assay relative to Am-580; type: functional, cell-based; outline: as §1
[6] = biological target: T5, Retinoic acid receptor alpha (Homo sapiens) (UniProt P10276); assay: Activity at RARalpha expressed in mouse NIH3T3 cells at <10 uM by R-SAT assay relative to Am-580; type: cell-based; outline: as §1
T5 sequence (whole entry): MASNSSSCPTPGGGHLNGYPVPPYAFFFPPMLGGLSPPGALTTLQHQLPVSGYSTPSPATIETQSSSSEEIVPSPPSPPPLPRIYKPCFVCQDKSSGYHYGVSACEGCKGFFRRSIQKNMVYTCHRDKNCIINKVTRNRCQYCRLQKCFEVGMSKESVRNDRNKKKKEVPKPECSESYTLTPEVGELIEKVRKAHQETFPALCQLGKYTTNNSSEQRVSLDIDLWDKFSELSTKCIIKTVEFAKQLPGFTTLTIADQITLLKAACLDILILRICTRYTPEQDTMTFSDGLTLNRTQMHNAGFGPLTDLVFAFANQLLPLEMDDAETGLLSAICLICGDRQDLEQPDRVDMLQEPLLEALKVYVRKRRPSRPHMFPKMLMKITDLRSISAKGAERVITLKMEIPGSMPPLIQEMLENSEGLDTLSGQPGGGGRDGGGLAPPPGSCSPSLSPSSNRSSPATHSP

[7] = Clearance in rat; type: ADME, organism-based; details: in vivo
[8] = Metabolic stability in human liver microsomes assessed as intrinsic clearance; type: ADME, Microsome
Outline: (§2)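 Liver microsomes, rat or human, as stated per line. Read-out is intrinsic clearance in µL/(min·mg) protein. Hepatic extraction was calculated without correcting for the unbound fraction of drug in plasma.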

[9] = biological target: T1, Retinoic acid receptor beta; assay: Activity at RARbeta1 expressed in mouse NIH3T3 cells by R-SAT assay; type: cell-based
[10] = Metabolic stability in rat liver microsomes assessed as intrinsic clearance; type: ADME, Microsome; outline: as §2
[11] = biological target: T6, Retinoic acid receptor alpha (Homo sapiens, UniProt P10276); assay: Activity at RARalpha expressed in mouse NIH3T3 cells by R-SAT assay; type: cell-based; details: for pEC50: nih3t3
T6 sequence (P10276 whole entry): T5 sequence (whole entry)

[12] = biological target: T4, Retinoic acid receptor beta (Homo sapiens); assay: Activity at RARbeta1 expressed in mouse NIH3T3 cells by R-SAT assay relative to Am-580; type: cell-based; outline: as §1
[13] = biological target: T2, Retinoic acid receptor gamma (Homo sapiens); assay: Activity at RARgamma expressed in mouse NIH3T3 cells at <10 uM by R-SAT assay relative to Am-580; type: cell-based; outline: as §1
NIH3T3 [14] = assay: Selectivity for RARbeta2 expressed in mouse NIH3T3 cells over RARbeta1 expressed in mouse NIH3T3 cells; type: cell-based
[15] = biological target: T4, Retinoic acid receptor beta (Homo sapiens); assay: Activation of RARbeta2 expressed in HEK293 cells after 48 hrs by RARE-luciferase reporter gene assay; type: cell-based
[16] = Lipophilicity, Log P of the compound; type: physicochemical; details: octanol/water
Outline: (§3)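 Lipophilicity descriptors, cLogD at pH 7.4 and cLogP, are mostly calculated. Values in parentheses are experimentally determined.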

NTERA2 = assay: Induction of neurite outgrowth in human NTERA2 cells; type: functional, cell-based
NIH3T3 [17] = assay: Selectivity for RARbeta2 expressed in mouse NIH3T3 cells over RARalpha expressed in mouse NIH3T3 cells; type: cell-based
[18] = Aqueous solubility in phosphate buffer at pH 7.4; type: physicochemical
NIH3T3 [19] = assay: Selectivity for RARbeta2 expressed in mouse NIH3T3 cells over RARgamma expressed in mouse NIH3T3 cells; type: cell-based
[20] = Distribution coefficient, log D of the compound; type: physicochemical; details: octanol/water; outline: as §3
MCF7 [21] = assay: Inhibition of human MCF7 cell proliferation assessed as inhibition of DNA synthesis by [3H]thymidine incorporation assay; type: functional, cell-based
MCF7 [22] = assay: Inhibition of human MCF7 cell proliferation; type: functional, cell-based

Structure (SMILES): CCCCCCNC(=O)COc1nc(-c2ccc(C(=O)O)cc2)sc1C
- EC50 [1]: 39.8 nM
- Efficacy [2]: 63%
- EC50 [3]: 631 nM
- Efficacy [4]: 42%
- Efficacy [5]: 85%
- Efficacy [6]: 35%

Structure (SMILES): CCCCCCCCOc1ccc(-c2ccc(C(=O)O)cc2)cc1
- EC50 [1]: 100 nM
- EC50 [9]: 1000 nM
- Efficacy [5]: 70%
- Efficacy [12]: 49%

Structure (SMILES): CCCCOCCOc1nc(-c2ccc(C(=O)O)cc2)sc1C
- EC50 [1]: 79.4 nM
- EC50 [9]: 1260 nM
- Efficacy [5]: 99%
- Efficacy [13]: 54%
- Efficacy [12]: 45%

Structure (SMILES): CCCCCCOc1ccc(-c2ccc(C(=O)O)cc2)cc1
- EC50 [1]: 31.6 nM
- Efficacy [5]: 72%
- Activity [12]: inactive

Structure (SMILES): CCCCOCCOc1ccc(-c2ccc(C(=O)O)cc2)cc1
- EC50 [1]: 63.1 nM
- Activity [2]: inactive
- pEC50 [3]: > 5
- Efficacy [5]: 78%
- pEC50 [11]: > 5
- Activity [12]: inactive

Structure (SMILES): CCCCCCCc1cnc(-c2ccc(C(=O)O)cc2)nc1
- EC50 [1]: 1000 nM
- Efficacy [5]: 93%

Structure (SMILES): CCCCCCNC(=O)COc1ccc(-c2ccc(C(=O)O)cc2)cc1
- pEC50 [1]: > 5
- Activity [5]: inactive

Structure (SMILES): CCCCCCCc1ccc(-c2ccc(C(=O)O)s2)cc1
- pEC50 [1]: > 5
- Activity [5]: inactive

Structure (SMILES): CCCCCCCc1ccc(-c2ccc(C(=O)O)cc2)cc1
- Efficacy [12]: 230%

Structure (SMILES): CC(C)CCCCOc1ccc(-c2ccc(C(=O)O)cc2)cc1
- Efficacy [4]: 28%
- Efficacy [5]: 75%
- Efficacy [13]: 31%
- pEC50 [11]: > 5

Structure (SMILES): CC1(C)CCC(C)(C)c2cc(C(=O)Nc3ccc(C(=O)O)cc3)ccc21
- Efficacy [2]: 99%

Structure (SMILES): CCCCCCCCc1ccc(-c2ccc(C(=O)O)cc2F)cc1
- EC50 [1]: 100 nM
- Efficacy [5]: 85%

Structure (SMILES): CCCCOCCOc1ccc(-c2ccc(C(=O)O)c(F)c2)cc1
- EC50 [1]: 20 nM
- microsomal CLint [8]: 8 µL/min/mg
- Efficacy [4]: 36%
- Efficacy [5]: 108%
- solubility [18]: 20 µg/mL (≈ 60.2 µM)
- Efficacy [13]: 37%
- EC50 [11]: 1580 nM

Structure (SMILES): CCCCCCCc1ccc(-c2ccc(C(=O)O)cc2C)cc1
- pEC50 [1]: > 5
- Activity [5]: inactive

Continued, in another order:

- Efficacy [2]: 48%
- EC50 [3]: 501 nM
- clearance [7]: 41 mL/min/kg
- microsomal CLint [8]: 36 µL/min/mg
- EC50 [9]: 398 nM
- Efficacy [5]: 106%
- microsomal CLint [10]: 10 µL/min/mg
- EC50 [11]: 631 nM
- Efficacy [12]: 52%
Structure (SMILES): CCCCOCCOc1nc(-c2ccc(C(=O)O)c(F)c2)sc1C

- pEC50 [1]: > 5
- Activity [5]: inactive
Structure (SMILES): CCCCCCCCc1ccc(-c2ccc(C(=O)O)s2)cc1

- EC50 [1]: 100 nM
- Efficacy [5]: 37%
Structure (SMILES): CCCCCCCCc1ccc(-c2ccc(C(=O)O)cc2C)cc1

- pEC50 [1]: > 5
- Activity [5]: inactive
Structure (SMILES): CCCCCCCOc1nc(-c2ccc(C(=O)O)cc2)sc1C

- Activity [15]: Active
- logP [16]: 7.9
- microsomal CLint [8]: 5 µL/min/mg
- EC50 [9]: 2000 nM
- solubility [18]: < 1 µg/mL
- Efficacy [13]: 31%
- microsomal CLint [10]: 5 µL/min/mg
- logD [20]: 4.5
- EC50 [11]: 2510 nM
- Efficacy [12]: 29%
Structure (SMILES): CCCCCCCCc1ccc(-c2ccc(C(=O)O)cc2)cc1
- fold change (FC) (NIH3T3 [14]): 100
- Activity (NTERA2): Active
- fold change (FC) (NIH3T3 [17]): 100
- fold change (FC) (NIH3T3 [19]): 100
- Activity (MCF7 [21]): Active
- Activity (MCF7 [22]): Dose-dependent effect

- EC50 [1]: 63.1 nM
- Activity [2]: inactive
- pEC50 [3]: > 5
- Efficacy [5]: 62%
- pEC50 [11]: > 5
- Activity [12]: inactive
Structure (SMILES): CCCCCCCOc1ccc(-c2ccc(C(=O)O)cc2)cc1

- EC50 [1]: 63.1 nM
- Efficacy [5]: 78%
Structure (SMILES): CCOCCOc1nc(-c2ccc(C(=O)O)cc2)sc1C

- EC50 [1]: 39.8 nM
- Efficacy [2]: 84%
- EC50 [3]: 158 nM
- EC50 [9]: 398 nM
- Efficacy [5]: 114%
- EC50 [11]: 2000 nM
- Efficacy [12]: 54%
Structure (SMILES): CCCCCCCCc1ccc(-c2ccc(C(=O)O)c(F)c2)cc1

- EC50 [1]: 126 nM
- Efficacy [5]: 50%
Structure (SMILES): CCCCCCCc1ccc(-c2ccc(C(=O)O)c(F)c2)cc1

- EC50 [1]: 631 nM
- Efficacy [5]: 84%
Structure (SMILES): CCCCCCCCc1ccc(-c2ccc(C(=O)O)c(C)c2)cc1

- EC50 [1]: 126 nM
- Efficacy [5]: 100%
Structure (SMILES): CCCOCCOc1nc(-c2ccc(C(=O)O)cc2)sc1C

- EC50 [1]: 251 nM
- Efficacy [5]: 41%
Structure (SMILES): CCCCOCCOc1cc(C)c(-c2ccc(C(=O)O)cc2)cc1C
